pKi: −log10 of the molar value. The source made the active and inactive calls. No cut-off for these calls is given here.
Tests used:
[1] = biological target: T1, Sigma intracellular receptor 2 (Rattus norvegicus, UniProt Q5U3Y7); experiment: Displacement of [3H]-DTG from sigma 2 receptor in male Sprague-Dawley rat liver membrane assessed as inhibition constant in presence of pentazocine by liquid scintillation counter analysis; type: cell membranes
T1 sequence (Q5U3Y7 whole entry): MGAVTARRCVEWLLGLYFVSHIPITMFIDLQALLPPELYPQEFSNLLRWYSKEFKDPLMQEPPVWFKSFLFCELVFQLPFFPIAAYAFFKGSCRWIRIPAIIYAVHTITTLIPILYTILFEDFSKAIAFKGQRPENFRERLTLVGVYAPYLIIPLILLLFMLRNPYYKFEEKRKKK

[2] = biological target: Sigma non-opioid intracellular receptor 1 (Rattus norvegicus, UniProt Q9R0C9); experiment: Displacement of [3H]-pentazocine from sigma 1 receptor in male Sprague-Dawley rat liver membrane assessed as inhibition constant by liquid scintillation counter analysis; type: cell membranes
Sequence of Sigma non-opioid intracellular receptor 1 (Q9R0C9 whole entry): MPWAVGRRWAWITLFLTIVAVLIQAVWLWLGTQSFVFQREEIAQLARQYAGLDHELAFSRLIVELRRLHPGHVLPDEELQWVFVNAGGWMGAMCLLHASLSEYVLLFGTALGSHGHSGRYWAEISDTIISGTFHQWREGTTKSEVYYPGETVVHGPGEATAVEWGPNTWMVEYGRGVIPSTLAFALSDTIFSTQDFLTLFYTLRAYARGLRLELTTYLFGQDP

[3] = biological target: Delta-type opioid receptor (Rattus norvegicus, UniProt P33533); experiment: Displacement of [3H]-Deltorphin from DOR in male Sprague-Dawley rat brain membrane assessed as inhibition constant incubated for 45 mins by liquid scintillation counter analysis; type: cell membranes
Sequence of Delta-type opioid receptor (P33533 whole entry): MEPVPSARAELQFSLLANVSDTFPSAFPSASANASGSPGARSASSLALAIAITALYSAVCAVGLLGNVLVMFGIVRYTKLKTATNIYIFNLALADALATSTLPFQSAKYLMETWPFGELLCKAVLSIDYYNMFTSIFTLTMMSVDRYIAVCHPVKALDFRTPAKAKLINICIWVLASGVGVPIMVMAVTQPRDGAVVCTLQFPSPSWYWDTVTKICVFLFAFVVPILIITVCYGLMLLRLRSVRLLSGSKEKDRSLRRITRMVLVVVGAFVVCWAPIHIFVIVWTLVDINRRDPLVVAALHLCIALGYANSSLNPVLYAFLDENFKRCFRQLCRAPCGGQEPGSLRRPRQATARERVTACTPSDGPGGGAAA

Mu-type opioid receptor = Mu-type opioid receptor (Rattus norvegicus, UniProt P33535); experiment: Displacement of [3H]-DAMGO from MOR in male Sprague-Dawley rat brain membrane assessed as inhibition constant incubated for 45 mins by liquid scintillation counter analysis; type: cell membranes
Sequence of Mu-type opioid receptor (P33535 whole entry): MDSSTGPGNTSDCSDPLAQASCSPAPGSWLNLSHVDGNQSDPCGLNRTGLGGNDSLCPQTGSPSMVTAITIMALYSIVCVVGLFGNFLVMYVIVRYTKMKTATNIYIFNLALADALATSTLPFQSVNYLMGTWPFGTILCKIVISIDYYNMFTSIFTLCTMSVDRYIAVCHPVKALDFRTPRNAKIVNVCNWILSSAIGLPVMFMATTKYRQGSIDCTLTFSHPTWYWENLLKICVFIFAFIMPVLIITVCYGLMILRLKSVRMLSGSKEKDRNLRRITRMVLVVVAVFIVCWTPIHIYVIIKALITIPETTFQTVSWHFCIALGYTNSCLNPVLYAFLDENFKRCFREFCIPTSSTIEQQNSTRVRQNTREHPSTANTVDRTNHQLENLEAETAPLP

[4] = biological target: Kappa-type opioid receptor (Cavia porcellus, UniProt P41144); experiment: Displacement of [3H]-U69593 from KOR in male Dunkin-Hartley guinea pig brain membrane assessed as inhibition constant incubated for 30 mins by liquid scintillation counter analysis; type: cell membranes
Sequence of Kappa-type opioid receptor (P41144 whole entry): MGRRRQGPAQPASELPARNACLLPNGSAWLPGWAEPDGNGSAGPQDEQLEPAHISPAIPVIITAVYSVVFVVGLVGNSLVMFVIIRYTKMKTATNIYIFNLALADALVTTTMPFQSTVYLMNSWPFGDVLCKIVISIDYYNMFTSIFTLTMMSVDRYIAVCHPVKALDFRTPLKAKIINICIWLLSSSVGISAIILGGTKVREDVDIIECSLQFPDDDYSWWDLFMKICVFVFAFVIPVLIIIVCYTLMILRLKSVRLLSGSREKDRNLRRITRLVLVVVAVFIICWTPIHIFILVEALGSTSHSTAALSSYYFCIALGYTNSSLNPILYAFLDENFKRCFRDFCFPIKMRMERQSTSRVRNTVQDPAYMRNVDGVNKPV

Mus musculus [5] = experiment: Antinociceptive activity in formalin-induced male CD1 mouse assessed as reduction in nociceptive behavior by measuring decrease in lifting/licking time at behavioral pain phase (II) at 5 to 7 mg/kg, ip pre-administered with compound for 20 mins followed by formalin induction and measured for 1 hrs; type: functional, organism-based; details: dose 5-7 mg/kg, time 80.0 min
Outline: (§1)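 Male CD1 mice, 8–12 weeks, randomized and acclimated 20 min. Drug in saline with 0.5% v/v DMSO given i.p. 20 min before formalin (5%, 10 μL) into the right hind-paw plantar surface. Licking, flicking or shaking of the injected paw recorded every 5 min for 1 h by a blinded observer.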

[6] = Stability of the compound in C57 mouse plasma assessed as retention time at 200 uM measured up to 60 mins by RP-HPLC analysis; type: ADME, cell-free; details: 1 h
Outline: (§2)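 A 10 mM DMSO stock was added to C57 mouse plasma prewarmed to 37 °C (final 200 μM) and held at 37 ± 0.5 °C. Samples taken at 0, 1, 5, 20 and 60 min were deproteinized 1:1 with acetonitrile containing 0.1% HCOOH (100 μM), centrifuged, filtered, and analysed by C18 RP-HPLC-DAD. Duplicates; t1/2 from a one-phase exponential decay fit with the plateau fixed at 0.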

[7] = Chemical stability of the compound in aqueous phosphate buffer at pH 7.4 assessed as half life at 200 uM by RP-HPLC analysis; type: physicochemical; details: pH 7.4, 200 µM
Outline: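 A 10 mM DMSO stock was added to pH 7.4 phosphate buffer prewarmed to 37 °C (final 200 μM) and held at 37 ± 0.5 °C for up to 300 min. Aliquots were mixed 1:1 with acetonitrile (100 μM), filtered and run on C18 RP-HPLC with DAD at 285 nm against a 10–250 μM calibration curve. Duplicates; t1/2 from a one-phase exponential decay fit.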

Mus musculus [8] = experiment: Antinociceptive activity in formalin-induced male CD1 mouse model assessed as effect on nociceptive behavior by measuring rapid pain response (phase I) at 3 to 7 mg/kg, ip pre-administered with compound for 20 mins followed by formalin induction and measured for 1 hrs; type: functional, organism-based; details: dose 3-7 mg/kg, time 80.0 min; outline: as §1
[9] = Stability of the compound in C57 mouse plasma assessed as half life at 200 uM measured up to 60 mins by RP-HPLC analysis; type: ADME, cell-free; details: 1 h; outline: as §2
Mus musculus [10] = experiment: Antinociceptive activity in formalin-induced male CD1 mouse model assessed as effect on nociceptive behavior by measuring behavioral pain (phase II) at 3 mg/kg, ip pre-administered with compound for 20 mins followed by formalin induction and measured for 1 hrs; type: functional, organism-based; details: time 80.0 min; outline: as §1
Mus musculus [11] = experiment: Antinociceptive activity in formalin-induced male CD1 mouse assessed as reduction in nociceptive behavior by measuring decrease in flinches at behavioral pain phase (II) at 5 to 7 mg/kg, ip pre-administered with compound for 20 mins followed by formalin induction and measured for 1 hrs; type: functional, organism-based; details: dose 5-7 mg/kg, time 80.0 min; outline: as §1
[12] = Stability of the compound in C57 mouse plasma at 200 uM measured up to 5 mins by RP-HPLC analysis; type: ADME, cell-free; outline: as §2
[13] = Stability of the compound in C57 mouse plasma at 200 uM measured at >= 20 mins by RP-HPLC analysis; type: ADME, cell-free; outline: as §2

Compound	pKi [1]	pKi [2]	pKi [3]	pKi (Mu-type opioid receptor)	pKi [4]	Activity (Mus musculus [5])	Retention_time [6] [min]	t1/2 [7] [h]	Activity (Mus musculus [8])	t1/2 [9] [h]	Activity (Mus musculus [10])	Activity (Mus musculus [11])	Stability [12]	Stability [13]
COC(=O)CCN1CC[C@]2(C)c3cc(O)ccc3C[C@H]1[C@H]2C	< 5.00	< 5.00	< 5.30	< 5.30	< 5.30									
COC(=O)CCCN1CC[C@]2(C)c3cc(O)ccc3C[C@H]1[C@H]2C	< 5.00	6.80	< 5.30	< 5.30	< 5.30									
C[C@@H]1[C@@H]2Cc3ccc(O)cc3[C@@]1(C)CCN2CCC(=O)O	< 5.00	< 5.00	< 5.30	< 5.30	< 5.30									
C[C@@H]1[C@@H]2Cc3ccc(O)cc3[C@@]1(C)CCN2CCCC(=O)O	< 5.00	< 5.00	< 5.30	< 5.30	< 5.30									
CCOC(=O)C(CCN1CC[C@]2(C)c3cc(O)ccc3C[C@H]1[C@H]2C)c1ccccc1 (mixture of isomers)	< 6.00	7.56	< 5.30	< 5.30	< 5.30	Active	10.52	5	Not active; Compound Did Not Significantly Modify Licking And Flicking/Shanking Time Of Injected Paw	0.5178	Not active; Compound Did Not Significantly Modify Licking And Flicking/Shanking Time Of Injected Paw	Active	Stable	Unstable
C[C@@H]1[C@@H]2Cc3ccc(O)cc3[C@@]1(C)CCN2CCC(C(=O)O)c1ccccc1 (mixture of isomers)	< 5.00	< 5.00	< 5.30	< 5.30	< 5.30									
C[C@@H]1[C@@H]2Cc3ccc(O)cc3[C@@]1(C)CCN2CC(C(=O)O)c1ccccc1 (mixture of isomers)	< 5.00	6.18	< 5.30	< 5.30	< 5.30									
CCOC(=O)C(CCCN1CC[C@]2(C)c3cc(O)ccc3C[C@H]1[C@H]2C)c1ccccc1 (mixture of isomers)	< 5.00	6.23	< 5.30	< 5.30	< 5.30									
C[C@@H]1[C@@H]2Cc3ccc(O)cc3[C@@]1(C)CCN2CCCC(C(=O)O)c1ccccc1 (mixture of isomers)	< 5.00	< 5.00	< 5.30	< 5.30	< 5.30									
CCOC(=O)C(CN1CC[C@]2(C)c3cc(O)ccc3C[C@H]1[C@H]2C)c1ccccc1 (mixture of isomers)	< 5.00	< 5.00	< 5.30	< 5.30	< 5.30									

— ChEMBL document CHEMBL6182827 (RSC Med Chem, 2025)
